The source of these data is ChEMBL document CHEMBL1131440, “Synthesis and potent antifolate activity and cytotoxicity of B-ring deaza analogues of the nonpolyglutamatable dihydrofolate reductase inhibitor Nalpha-(4-amino-4-deoxypteroyl)-Ndelta-hemiphthaloyl- L-ornithine (PT523)” (J Med Chem, 1998).

Assay [1] relates to U-251. Nature of the assay: Compound was evaluated for in vitro activity against U251 CNS cell lines (Human tumor cells ). The class given is functional, cell-based. An outline of the steps:
(§1)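 NCI Developmental Therapeutics Program human tumor cell panel; drug exposure in 96-well plates for the last 48 h of a 72-h incubation, then cells stained for total protein with sulforhodamine B per the standard NCI protocol. Data supplied by NCI.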

The test system of assay [2] is IGROV-1. As to the kind of experiment: Compound was evaluated for in vitro activity against IGROV1 Ovary cell lines (Human tumor cells ). The class given is functional, cell-based. An outline of the steps:
as §1

Assay [3] concerns LOX IMVI. As to the kind of experiment: Compound was evaluated for in vitro activity against LOXIMV1 Melanoma cell lines (Human tumor cells ). It is filed as functional, cell-based. An outline of the steps: (§2)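 Total protein then stained with sulforhodamine B following the standard NCI protocol. Data supplied by the NCI Developmental Therapeutics Program.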
For assay [4], the system named is BT-549. Nature of the assay: Compound was evaluated for in vitro activity against BT-549 breast cancer cell lines (Human tumor cells ). The class given is functional, cell-based. An outline of the steps: as §1
Assay [5] relates to UACC-62. As to the kind of experiment: Compound was evaluated for in vitro activity against UACC-62 Melanoma cell lines (Human tumor cells ). It is filed as functional, cell-based. An outline of the steps: as §1
Assay [6] relates to MOLT-4. Nature of the assay: Compound was evaluated for in vitro activity against MOLT-4 leukemia cell lines (Human tumor cells ). The class given is functional, cell-based. An outline of the steps: as §1
Assay [7] relates to HCC 2998. Nature of the assay: Compound was evaluated for in vitro activity against HCC2998 Colon cell lines (Human tumor cells ). It is filed as functional, cell-based. An outline of the steps:
as §1

Assay [8] has as its system NCI-H522. Nature of the assay: Compound was evaluated for in vitro activity against NCI-H522 lung cancer cell lines (Human tumor cells ). The class given is functional, cell-based. An outline of the steps: as §1
For assay [9], the target named is T1, Dihydrofolate reductase (Homo sapiens, UniProt P00374).
T1 sequence (P00374 whole entry): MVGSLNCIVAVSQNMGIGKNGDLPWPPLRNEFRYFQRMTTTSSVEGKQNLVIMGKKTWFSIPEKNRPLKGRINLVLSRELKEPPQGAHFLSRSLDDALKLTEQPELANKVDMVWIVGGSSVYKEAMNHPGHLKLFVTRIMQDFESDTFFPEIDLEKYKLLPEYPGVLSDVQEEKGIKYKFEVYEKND
As to the kind of experiment: Compound was evaluated for the inhibition of Dihydrofolate reductase at concentration ranged from 0.15-0.50 uM.

Assay [10] concerns NCI-H460. As to the kind of experiment: Compound was evaluated for in vitro activity against NCI-H460 lung cancer cell lines (Human tumor cells ). It is filed as functional, cell-based. Summed up: as §1
In assay [11] the test system is MDA-MB-435. As to the kind of experiment: Compound was evaluated for in vitro activity against MDA-MB-435 breast cancer cell lines (Human tumor cells ). It is filed as functional, cell-based. Summed up:
as §1

Assay [12] has as its system OVCAR-3. As to the kind of experiment: Compound was evaluated for in vitro activity against OVCAR-3 Ovary cell lines (Human tumor cells ). It is filed as functional, cell-based. An outline of the steps:
as §2

Assay [13] relates to A498. Nature of the assay: Compound was evaluated for in vitro activity against A498 kidney cell lines (Human tumor cells ). It is filed as functional, cell-based. An outline of the steps: as §1
In assay [14] the test system is KM12. Nature of the assay: Compound was evaluated for in vitro activity against KM-12 Colon cell lines (Human tumor cells ). It is filed as functional, cell-based. Summed up: as §1
Assay [15] has as its system RPMI-8226. As to the kind of experiment: Compound was evaluated for in vitro activity against RPMI-8226 leukemia cell lines (Human tumor cells ). It is filed as functional, cell-based. An outline of the steps:
as §1

Assay [16] concerns TK-10. Nature of the assay: Compound was evaluated for in vitro activity against TK-10 kidney cell lines (Human tumor cells ). It is filed as functional, cell-based. Summed up:
as §1

Assay [17] relates to Hs-578T. Nature of the assay: Compound was evaluated for in vitro activity against Hs 578.T breast cancer cell lines (Human tumor cells ). It is filed as functional, cell-based. An outline of the steps: as §1
The subject of assay [18] is SNB-. Nature of the assay: Compound was evaluated for in vitro activity against […] CNS cell lines (Human tumor cells ). It is filed as functional, cell-based. Summed up:
as §1

Assay [19] can be described thus: Compound was tested for in vitro antitumor activity, using SCC25 human head and neck squamous carcinoma cells. It is filed as functional. The conditions noted are these: SCC-25. An outline of the steps: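 Clonogenic assay: SCC25 cells exposed to graded drug concentrations for 72 h at 37 °C, 5% CO2, in DMEM with 10% FBS and hydrocortisone ([…]). Then replated as single cells at drug-dependent densities and grown in drug-free medium 10-14 days. Colonies stained with crystal violet; only colonies of ≥50 cells scored. IC50 is mean ± SD of ≥3 assays on different days.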

Assay [20] relates to PC-3. As to the kind of experiment: Compound was evaluated for in vitro activity against PC-3 prostate cell lines (Human tumor cells ). The class given is functional, cell-based. Summed up:
as §1

Assay [21] relates to A549. Nature of the assay: Compound was evaluated for in vitro activity against A549/ATCC lung cancer cell lines (Human tumor cells ).
Assay [22] deals with SR. Nature of the assay: Compound was evaluated for in vitro activity against SR leukemia cell lines (Human tumor cells ). It is filed as functional, cell-based. An outline of the steps: as §1
In assay [23] the test system is HCT-116. Nature of the assay: Compound was evaluated for in vitro activity against HCT116 Colon cell lines (Human tumor cells ). The class given is functional, cell-based. Summed up:
as §1

Assay [24] relates to 786-0. Nature of the assay: Compound was evaluated for in vitro activity against 786-0 kidney cell lines (Human tumor cells ). The class given is functional, cell-based. Summed up:
as §1

Assay [25] concerns SK-MEL-2. As to the kind of experiment: Compound was evaluated for in vitro activity against SK-MEL-2 Melanoma cell lines (Human tumor cells ). The class given is functional, cell-based. An outline of the steps: as §1
Assay [26] concerns HOP-92. Nature of the assay: Compound was evaluated for in vitro activity against HOP-92 lung cancer cell lines (Human tumor cells ). The class given is functional, cell-based. An outline of the steps:
as §1

Assay [27] concerns RXF 393. As to the kind of experiment: Compound was evaluated for in vitro activity against RXF-393 kidney cell lines (Human tumor cells ). The class given is functional, cell-based. An outline of the steps:
as §1

Assay [28] concerns OVCAR-4. Nature of the assay: Compound was evaluated for in vitro activity against OVCAR-4 Ovary cell lines (Human tumor cells ). The class given is functional, cell-based. An outline of the steps: as §1
For assay [29], the system named is SF-539. As to the kind of experiment: Compound was evaluated for in vitro activity against SF-539 CNS cell lines (Human tumor cells ). It is filed as functional, cell-based. Summed up:
as §2

Assay [30] has as its system CCRF-CEM. Nature of the assay: Compound was evaluated for in vitro activity against CCRF-CEM leukemia cell lines (Human tumor cells ). It is filed as functional, cell-based. An outline of the steps:
as §1

The test system of assay [31] is SF-295. As to the kind of experiment: Compound was evaluated for in vitro activity against SF-295 CNS cell lines (Human tumor cells ). It is filed as functional, cell-based. Summed up: as §1
Assay [32] relates to OVCAR-8. As to the kind of experiment: Compound was evaluated for in vitro activity against OVCAR-8 Ovary cell lines (Human tumor cells ). It is filed as functional, cell-based. Summed up: as §1
The test system of assay [33] is ACHN. As to the kind of experiment: Compound was evaluated for in vitro activity against ACHN kidney cell lines (Human tumor cells ). It is filed as functional, cell-based. Summed up: as §1
Assay [34] relates to SK-MEL-5. As to the kind of experiment: Compound was evaluated for in vitro activity against SK-MEL-5 Melanoma cell lines (Human tumor cells ). It is filed as functional, cell-based. An outline of the steps: as §1
Assay [35] deals with UACC-257. Nature of the assay: Compound was evaluated for in vitro activity against UACC-257 Melanoma cell lines (Human tumor cells ). The class given is functional, cell-based. Summed up:
as §1

Assay [36] concerns SF-268. Nature of the assay: Compound was evaluated for in vitro activity against SF-268 CNS cell lines (Human tumor cells ). It is filed as functional, cell-based. An outline of the steps: as §1
The subject of assay [37] is NCI-H23. As to the kind of experiment: Compound was evaluated for in vitro activity against NCI-H23 lung cancer cell lines (Human tumor cells ). It is filed as functional, cell-based. Summed up: as §1
Assay [38] relates to K562. Nature of the assay: Compound was evaluated for in vitro activity against K562 leukemia cell lines (Human tumor cells ). It is filed as functional, cell-based. An outline of the steps: as §1
Assay [39] has as its system T47D. As to the kind of experiment: Compound was evaluated for in vitro activity against T-47D breast cancer cell lines (Human tumor cells ). The class given is functional, cell-based. An outline of the steps:
as §1

Assay [40] relates to M14. As to the kind of experiment: Compound was evaluated for in vitro activity against M14 Melanoma cell lines (Human tumor cells ). It is filed as functional, cell-based. An outline of the steps:
as §1

Assay [41] relates to HL-60. As to the kind of experiment: Compound was evaluated for in vitro activity against HL-60(TB) leukemia cell lines (Human tumor cells ). It is filed as functional, cell-based. Summed up:
as §1

Assay [42] relates to OVCAR-5. As to the kind of experiment: Compound was evaluated for in vitro activity against OVCAR-5 Ovary cell lines (Human tumor cells ). It is filed as functional, cell-based. Summed up: as §1
Assay [43] concerns HCT-15. Nature of the assay: Compound was evaluated for in vitro activity against HCT-15 Colon cell lines (Human tumor cells ). It is filed as functional, cell-based. An outline of the steps:
as §1

For assay [44], the system named is NCI-H226. As to the kind of experiment: Compound was evaluated for in vitro activity against NCI-H226 lung cancer cell lines (Human tumor cells ). The class given is functional, cell-based. An outline of the steps: as §1

For the compound `Nc1nc(N)c2nc(CNc3ccc(C(=O)NC(CCCNC(=O)c4ccccc4C(=O)O)C(=O)O)cc3)cnc2n1` (centres undefined), the IC50 (usually the midpoint of a concentration-inhibition curve) is 5.2 nM in assay [1]; > 100 nM in assay [2]; 0.23 nM in assay [3]; > 1000 nM in assay [4]; 0.56 nM in assay [5]; 5.2 nM in [6]. Moreover, the IC50 was 1.3 nM in [7]; 6.5 nM in [8]; 0.43 nM in assay [10]; 3.1 nM in assay [11]; 46 nM in assay [12]; > 1000 nM in assay [13]. In addition, the IC50 in [14] was 2.2 nM; in assay [15] it was > 100 nM; in assay [16] it was 9.6 nM; in assay [17] it was > 100 nM; in assay [18] it was > 100 nM; in [19] it was 1.8 nM. Also, the concentration for half-maximal inhibition (IC50) is > 100 nM in [20]; 0.57 nM in assay [21]; 0.42 nM in assay [22]; 0.18 nM in [23]; 0.5 nM in assay [24]; > 100 nM in assay [25]. Besides, the IC50 in assay [26] was 7.5 nM; in assay [27] it was 8.6 nM; in [28], > 100 nM; in assay [29], 2.3 nM; in assay [30], 1.5 nM; in assay [31], 0.51 nM. The IC50 in assay [32] is 0.53 nM; in assay [33] it was 0.81 nM; in assay [34], 4.7 nM; in assay [35], 25 nM; in [36], 0.73 nM; in [37] it was 2.6 nM. In addition, the IC50 was 0.3 nM in assay [38]; > 1000 nM in [39]; > 100 nM in assay [40]; 0.41 nM in assay [41]; 1 nM in assay [42]; 0.6 nM in assay [43]. The IC50 in assay [44] is > 100 nM. Moreover, the Ki (commonly the dissociation constant of the complex between target and ligand, obtained from inhibition or displacement) in assay [9] was found to be 0.00035 nM.

The compound `Nc1nc(N)c2nc(CNc3ccc(C(=O)NC(CCCNC(=O)c4ccccc4C(=O)O)C(=O)O)cc3)ccc2n1` (centres undefined) came in with a Ki in assay [9] of 0.00019 nM. 1.2 nM corresponded to half-maximal inhibition in assay [19] (IC50).

In turn, `Nc1nc(N)c2cc(CNc3ccc(C(=O)NC(CCCNC(=O)c4ccccc4C(=O)O)C(=O)O)cc3)ccc2n1` (centres undefined) returned an IC50 in assay [19] of 0.61 nM.

Take `Nc1nc(N)c2cc(CNc3ccc(C(=O)NC(CCCNC(=O)c4ccccc4C(=O)O)C(=O)O)cc3)cnc2n1` (centres undefined): affinity in assay [9] was put at a Ki of 0.00041 nM. Besides, the IC50 in [19] came to 1.8 nM.
